Source: ChEMBL document CHEMBL4814057, “4-4-(Anilinomethyl)-3-[4-(trifluoromethyl)phenyl]-1H-pyrazol-1-ylbenzoic acid derivatives as potent anti-gram-positive bacterial agents” (Eur J Med Chem, 2021)
In brackets after ≈: the same amount, converted by molar mass. Activity calls are given as the source filed them. The rule behind the calls is not given here.

Experiments:
Enterococcus faecium = assay: Antimicrobial activity against vancomycin-resistant Enterococcus faecium ATCC 700221 assessed as bacterial growth inhibitions by CLSI protocol based microdilution method; assay type: functional
Staphylococcus aureus [1] = assay: Antimicrobial activity against methicillin-resistant Staphylococcus aureus ATCC 33591 assessed as bacterial growth inhibitions by CLSI protocol based microdilution method; assay type: functional
Staphylococcus aureus [2] = assay: Antimicrobial activity against antibiotic-resistant Staphylococcus aureus BM-2312 assessed as bacterial growth inhibitions by CLSI protocol based microdilution method; assay type: functional
Staphylococcus aureus [3] = assay: Antimicrobial activity against methicillin-resistant Staphylococcus aureus ATCC 33592 assessed as bacterial growth inhibitions by CLSI protocol based microdilution method; assay type: functional
Staphylococcus aureus [4] = assay: Antimicrobial activity against methicillin-resistant Staphylococcus aureus ATCC 700699 assessed as bacterial growth inhibitions by CLSI protocol based microdilution method; assay type: functional
Staphylococcus aureus [5] = assay: Antimicrobial activity against methicillin-susceptible Staphylococcus aureus ATCC 25923 assessed as bacterial growth inhibitions by CLSI protocol based microdilution method; assay type: functional
Bacillus subtilis = assay: Antimicrobial activity against Bacillus subtilis ATCC 6623 assessed as bacterial growth inhibitions by CLSI protocol based microdilution method; assay type: functional
Procedure, shortened: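 Broth microdilution starting at 50 µg/ml with 2-fold serial dilutions; run in triplicate.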

Enterococcus faecalis = assay: Antimicrobial activity against vancomycin-susceptible Enterococcus faecalis ATCC 29212 assessed as bacterial growth inhibitions by CLSI protocol based microdilution method
[6] = test system: Staphylococcus epidermidis; assay: Antimicrobial activity against methicillin-resistant Staphylococcus epidermidis ATCC 700296 assessed as bacterial growth inhibitions by CLSI protocol based microdilution method; assay type: functional

Structure (SMILES)	MIC (Enterococcus faecium)	MIC (Staphylococcus aureus [1]) [µg/mL]	MIC (Staphylococcus aureus [2]) [µg/mL]	MIC (Staphylococcus aureus [3]) [µg/mL]	MIC (Staphylococcus aureus [4]) [µg/mL]	MIC (Staphylococcus aureus [5]) [µg/mL]	MIC (Bacillus subtilis) [µg/mL]	MIC (Enterococcus faecalis)	MIC [6] [µg/mL]
O=C(O)c1ccc(-n2cc(CNc3cccc(Cl)c3F)c(-c3ccc(C(F)(F)F)cc3)n2)cc1	0.78 µg/mL (≈ 1.59 µM)	1.56 (≈ 3.18 µM)	0.78 (≈ 1.59 µM)	1.56 (≈ 3.18 µM)	3.12 (≈ 6.37 µM)	1.56 (≈ 3.18 µM)	0.78 (≈ 1.59 µM)		
O=C(O)c1ccc(-n2cc(CNc3ccc(Cl)c(C(F)(F)F)c3)c(-c3ccc(C(F)(F)F)cc3)n2)cc1	0.78 µg/mL (≈ 1.44 µM)	0.78 (≈ 1.44 µM)	0.78 (≈ 1.44 µM)	0.78 (≈ 1.44 µM)	0.78 (≈ 1.44 µM)	0.78 (≈ 1.44 µM)	0.78 (≈ 1.44 µM)	0.78 µg/mL (≈ 1.44 µM)	0.78 (≈ 1.44 µM)
O=C(O)c1ccc(-n2cc(CNc3cc(Cl)c(O)c(Cl)c3)c(-c3ccc(C(F)(F)F)cc3)n2)cc1	inactive	50 (≈ 95.7 µM)	50 (≈ 95.7 µM)	50 (≈ 95.7 µM)	50 (≈ 95.7 µM)	50 (≈ 95.7 µM)	12.5 (≈ 23.9 µM)	50 µg/mL (≈ 95.7 µM)	50 (≈ 95.7 µM)
O=C(O)c1ccc(-n2cc(CNc3cc(F)c(C(F)(F)F)cc3F)c(-c3ccc(C(F)(F)F)cc3)n2)cc1	0.78 µg/mL (≈ 1.44 µM)	0.78 (≈ 1.44 µM)	0.78 (≈ 1.44 µM)	0.78 (≈ 1.44 µM)	0.78 (≈ 1.44 µM)	0.78 (≈ 1.44 µM)	0.78 (≈ 1.44 µM)	1.56 µg/mL (≈ 2.88 µM)	
O=C(O)c1ccc(-n2cc(CNc3cc(C(F)(F)F)ccc3F)c(-c3ccc(C(F)(F)F)cc3)n2)cc1	1.56 µg/mL (≈ 2.98 µM)	0.78 (≈ 1.49 µM)	0.78 (≈ 1.49 µM)	1.56 (≈ 2.98 µM)	0.78 (≈ 1.49 µM)	1.56 (≈ 2.98 µM)	0.78 (≈ 1.49 µM)	6.25 µg/mL (≈ 11.9 µM)	3.12 (≈ 5.96 µM)
O=C(O)c1ccc(-n2cc(CNc3ccc(Br)cc3)c(-c3ccc(C(F)(F)F)cc3)n2)cc1	0.78 µg/mL (≈ 1.51 µM)	0.78 (≈ 1.51 µM)	0.78 (≈ 1.51 µM)	1.56 (≈ 3.02 µM)	0.78 (≈ 1.51 µM)	0.78 (≈ 1.51 µM)	0.78 (≈ 1.51 µM)	6.25 µg/mL (≈ 12.1 µM)	3.12 (≈ 6.04 µM)
O=C(O)c1ccc(-n2cc(CNc3cc(Cl)c(F)cc3F)c(-c3ccc(C(F)(F)F)cc3)n2)cc1	1.56 µg/mL (≈ 3.07 µM)	1.56 (≈ 3.07 µM)	0.78 (≈ 1.54 µM)	1.56 (≈ 3.07 µM)	0.78 (≈ 1.54 µM)	1.56 (≈ 3.07 µM)	0.78 (≈ 1.54 µM)	6.25 µg/mL (≈ 12.3 µM)	3.12 (≈ 6.14 µM)
O=C(O)c1ccc(-n2cc(CNc3cc(Cl)cc(Cl)c3)c(-c3ccc(C(F)(F)F)cc3)n2)cc1	0.78 µg/mL (≈ 1.54 µM)	0.78 (≈ 1.54 µM)	0.78 (≈ 1.54 µM)	0.78 (≈ 1.54 µM)	0.78 (≈ 1.54 µM)	0.78 (≈ 1.54 µM)	0.78 (≈ 1.54 µM)	1.56 µg/mL (≈ 3.08 µM)	0.78 (≈ 1.54 µM)
O=C(O)c1ccc(-n2cc(CNc3ccc(F)cc3)c(-c3ccc(C(F)(F)F)cc3)n2)cc1	6.25 µg/mL (≈ 13.7 µM)	6.25 (≈ 13.7 µM)	3.12 (≈ 6.85 µM)	12.5 (≈ 27.4 µM)	6.25 (≈ 13.7 µM)	6.25 (≈ 13.7 µM)	1.56 (≈ 3.43 µM)	25 µg/mL (≈ 54.9 µM)	12.5 (≈ 27.4 µM)
O=C(O)c1ccc(-n2cc(CNc3cc(C(F)(F)F)cc(C(F)(F)F)c3)c(-c3ccc(C(F)(F)F)cc3)n2)cc1	0.78 µg/mL (≈ 1.36 µM)	0.78 (≈ 1.36 µM)	0.78 (≈ 1.36 µM)	0.78 (≈ 1.36 µM)	0.78 (≈ 1.36 µM)	0.78 (≈ 1.36 µM)	0.78 (≈ 1.36 µM)	0.78 µg/mL (≈ 1.36 µM)	1.56 (≈ 2.72 µM)
NS(=O)(=O)c1ccc(NCc2cn(-c3ccc(C(=O)O)cc3)nc2-c2ccc(C(F)(F)F)cc2)cc1	inactive	50 (≈ 96.8 µM)	50 (≈ 96.8 µM)	50 (≈ 96.8 µM)	0.39 (≈ 0.755 µM)	50 (≈ 96.8 µM)	50 (≈ 96.8 µM)	inactive	50 (≈ 96.8 µM)
O=C(O)c1ccc(-n2cc(CNc3cc(F)c(F)c(F)c3)c(-c3ccc(C(F)(F)F)cc3)n2)cc1	0.78 µg/mL (≈ 1.59 µM)	0.78 (≈ 1.59 µM)	0.78 (≈ 1.59 µM)	0.78 (≈ 1.59 µM)	0.78 (≈ 1.59 µM)	0.78 (≈ 1.59 µM)	0.78 (≈ 1.59 µM)	1.56 µg/mL (≈ 3.17 µM)	1.56 (≈ 3.17 µM)
O=C(O)c1ccc(-n2cc(CNc3cccc(Br)c3)c(-c3ccc(C(F)(F)F)cc3)n2)cc1	1.56 µg/mL (≈ 3.02 µM)	0.78 (≈ 1.51 µM)	0.78 (≈ 1.51 µM)	0.78 (≈ 1.51 µM)	1.56 (≈ 3.02 µM)	0.78 (≈ 1.51 µM)	0.78 (≈ 1.51 µM)	6.25 µg/mL (≈ 12.1 µM)	3.12 (≈ 6.04 µM)
O=C(O)c1ccc(-n2cc(CNc3cc(Cl)ccc3Cl)c(-c3ccc(C(F)(F)F)cc3)n2)cc1	0.78 µg/mL (≈ 1.54 µM)	0.78 (≈ 1.54 µM)	0.78 (≈ 1.54 µM)	0.78 (≈ 1.54 µM)	0.78 (≈ 1.54 µM)	0.78 (≈ 1.54 µM)	0.78 (≈ 1.54 µM)	3.12 µg/mL (≈ 6.16 µM)	1.56 (≈ 3.08 µM)
Cc1ccc(NCc2cn(-c3ccc(C(=O)O)cc3)nc2-c2ccc(C(F)(F)F)cc2)cc1Cl	0.78 µg/mL (≈ 1.61 µM)	0.78 (≈ 1.61 µM)	0.78 (≈ 1.61 µM)	0.78 (≈ 1.61 µM)	0.78 (≈ 1.61 µM)	0.78 (≈ 1.61 µM)	0.78 (≈ 1.61 µM)	3.12 µg/mL (≈ 6.42 µM)	1.56 (≈ 3.21 µM)
